Assay results: ChEMBL document CHEMBL1800069, “Structure-based design of a new series of D-glutamic acid based inhibitors of bacterial UDP-N-acetylmuramoyl-L-alanine:D-glutamate ligase (MurD)” (J Med Chem, 2011)
pIC50: −log10 of the molar value. Converted amounts (≈) assume the structure as drawn. The source made the active and inactive calls. No cut-off for these calls is given here.

Key:
Escherichia coli [1] = test: Inhibition of Escherichia coli MurD ligase catalyzed addition of D-Glu to UDP-MurNAc-L-Ala assessed as residual activity at 500 uM after 15 mins by colorimetric analysis
In short: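 E. coli MurD activity read by malachite green detection of released orthophosphate, with 0.01% Triton X-100 present. Residual activity (%) measured with 500 μM test compound. Values are the mean of two independent experiments, with standard deviations within ±10% of the mean.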

[2] = Inhibition of Escherichia coli MurD ligase catalyzed addition of D-Glu to UDP-MurNAc-L-Ala after 15 mins by colorimetric analysis
In short: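 Malachite green colorimetric detection of orthophosphate released by E. coli MurD ligase, with 0.01% Triton X-100 present to avoid aggregate-based nonspecific inhibition. IC50 is taken as the inhibitor concentration that leaves 50% residual enzyme activity.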

Staphylococcus aureus = test: Antibacterial activity against Staphylococcus aureus ATCC 29213 after 18 to 24 hrs by CLSI method; format: functional
Enterococcus faecalis = test: Antibacterial activity against Enterococcus faecalis ATCC 29212 after 18 to 24 hrs by CLSI method; format: functional
Escherichia coli [3] = test: Antibacterial activity against Escherichia coli ATCC 25922 after 18 to 24 hrs by CLSI method; format: functional, organism-based
Pseudomonas aeruginosa = test: Antibacterial activity against Pseudomonas aeruginosa ATCC 27853 after 18 to 24 hrs by CLSI method; format: functional, organism-based

Row | SMILES | Activity (Escherichia coli [1]) | pIC50 [2] | other results
1 | O=C(O)CC[C@@H](NC(=O)c1ccc(NCc2ccc(/C=C3\SC(=O)NC3=O)cc2)cc1)C(=O)O | 88% |  | 
2 | O=C(O)CCC(=O)N(Cc1cccc(C(=O)N[C@H](CCC(=O)O)C(=O)O)c1)c1ccc(/C=C2\SC(=S)NC2=O)cc1 |  | 5.15 | MIC (Staphylococcus aureus): 128 µg/mL (≈ 213 µM); MIC (Enterococcus faecalis): 128 µg/mL (≈ 213 µM); Activity (Escherichia coli [3]): inactive; Activity (Pseudomonas aeruginosa): inactive
3 | O=C(O)CC[C@@H](NC(=O)c1cccc(CN(C(=O)CC(=O)O)c2ccc(/C=C3\SC(=O)NC3=O)cc2)c1)C(=O)O |  | 4.82 | 
4 | O=C(O)CC[C@@H](NC(=O)c1cccc(CNc2cccc(OCC(=O)O)c2)c1)C(=O)O | 89% |  | 
5 | COC(=O)CC[C@@H](NC(=O)c1cccc(CN(C(=O)CC(=O)OC)c2ccc(/C=C3\SC(=S)NC3=O)cc2)c1)C(=O)OC |  |  | Activity (Staphylococcus aureus): inactive; Activity (Enterococcus faecalis): inactive; Activity (Escherichia coli [3]): inactive; Activity (Pseudomonas aeruginosa): inactive
6 | O=C(O)/C=C/c1ccc(NCc2cccc(C(=O)N[C@H](CCC(=O)O)C(=O)O)c2)cc1 | 96% |  | 
7 | O=C(O)CCC(=O)N(Cc1cccc(C(=O)N[C@H](CCC(=O)O)C(=O)O)c1)c1ccc(/C=C2\SC(=O)NC2=O)cc1 |  | 3.98 | 
8 | O=C(O)CC[C@@H](NC(=O)c1cccc(CN(C(=O)C(=O)O)c2ccc(/C=C3\SC(=S)NC3=O)cc2)c1)C(=O)O |  | 5.30 | 
9 | N=C1NC(=O)/C(=C/c2ccc(NCc3cccc(C(=O)N[C@H](CCC(=O)O)C(=O)O)c3)cc2)S1 | 85% |  | 
10 | O=C(O)CC[C@@H](NC(=O)c1cc(CNc2ccc(/C=C3\SC(=O)NC3=O)cc2)ccc1F)C(=O)O | 71% |  | 
11 | O=C(O)CC[C@@H](NC(=O)c1cccc(CNc2ccc(OCC(=O)O)cc2)c1)C(=O)O | 87% |  | 
12 | O=C(O)CC[C@@H](NC(=O)c1cccc(CN(C(=O)C(=O)O)c2ccc(/C=C3\SC(=O)NC3=O)cc2)c1)C(=O)O |  | 4.40 | 
13 | O=C(O)CC[C@@H](NC(=O)c1cccc(CNc2ccc(/C=C3\NC(=O)NC3=O)cc2)c1)C(=O)O | 99% |  | 
14 | O=C(O)CC[C@@H](NC(=O)c1cc(CNc2ccc(/C=C3\SC(=S)NC3=O)cc2)ccc1F)C(=O)O |  | 3.60 | 
15 | COC(=O)CCC(=O)N(Cc1cccc(C(=O)N[C@H](CCC(=O)OC)C(=O)OC)c1)c1ccc(/C=C2\SC(=S)NC2=O)cc1 |  |  | Activity (Staphylococcus aureus): inactive; Activity (Enterococcus faecalis): inactive; Activity (Escherichia coli [3]): inactive; Activity (Pseudomonas aeruginosa): inactive
16 | O=C(O)CC[C@@H](NC(=O)c1cc(CNc2ccc(/C=C3\SC(=S)NC3=O)cc2)ccc1O)C(=O)O |  | 3.91 | 
17 | O=C(O)CC[C@@H](NC(=O)c1ccc2ccn(Cc3ccc(OCC(=O)O)cc3)c2c1)C(=O)O | 94% |  | 
18 | O=C(O)CC[C@@H](NC(=O)c1cccc(CN(C(=O)CC(=O)O)c2ccc(/C=C3\SC(=S)NC3=O)cc2)c1)C(=O)O |  | 5.52 | MIC (Enterococcus faecalis): 128 µg/mL (≈ 219 µM); Activity (Escherichia coli [3]): inactive; Activity (Pseudomonas aeruginosa): inactive
